This sample holds only a part of the variants without activity.

B1: tRNA (parent)
chain: GUUCCGUUGGCGUAAUGGUAACGCGUCUCCCUCCUAAGGAGAAGACUGCGGGUUCGAGUCCCGUACGGAACG

This data set covers variants of B1. As to the kind of experiment: yeast fitness relative to wild type (ratio to wild type); higher = fitter; tRNA-Arg(CCU), competitive growth, 37 C, YPD. An outline of the steps:
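Variants of the tRNA-Arg(CCU) gene, chemically synthesised with a 3% per-site mutation rate at 69 sites, were placed at the native genomic locus in Saccharomyces cerevisiae. The pooled strains were competed in YPD at 37°C for 24 hours in six parallel replicates. Gene amplicons from the start population and from each end population were read by 100-nucleotide paired-end sequencing. Darwinian fitness relative to wild type came from changes in genotype frequencies; genotypes needed ≥ 100 starting reads, and estimates < 0.5 were set to 0.5.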
Consider C31G A36C U47C, for which the yeast fitness was ≤ 0.5.
Under A15C A36U A69U stands 0.509; under C27U C34U A69U, 0.528; under C24A C30U C33A G41C A42U, ≤ 0.5.
Regarding G12C G17A A20U G58U, the yeast fitness was ≤ 0.5.
Under G12A A43U A45C C49U G67C stands ≤ 0.5; under C4A C49G G63C, 0.9.
Under G9C C27U U47C C55U C62G A69U stands ≤ 0.5.
Consider G6C G17A A36U C46A C66A, for which the yeast fitness came to 0.512.
With C4G C5G C11A G38A, the yeast fitness was ≤ 0.5.
Under C46U G51C U64A stands ≤ 0.5; under G56A G67U, 0.99.
Regarding U7C C29U, the yeast fitness is 0.754.
The figure for C11G A15G U26G C66U is ≤ 0.5; for A42C A57U C66U it is ≤ 0.5.
Under A43G A57G stands 0.924; under A40G C61U A65U, ≤ 0.5.
Under U28C C31A C34G A45U stands ≤ 0.5; under G10C A37U, ≤ 0.5; under G18C G41C C62G, ≤ 0.5.
As for G39C C66U, the yeast fitness worked out at 0.633.
The figure for G23A C46U is 0.646; for U35C A45U C49A C66U it is ≤ 0.5.
Under A43C A45G G58C stands 0.685; under U7A C62G, 0.63.
Turning to C4G G6C A43U G48A C66G, the yeast fitness was determined as 0.512.
The figure for C22G U28A A40U A57U is 0.657; for A45U U54C it is 0.886; for C4A A14G G17A C60G it is ≤ 0.5.
Under G18A C29U C31A stands 0.575; under C5G G48C C49U U54G A65G C66A, ≤ 0.5.
Under C5G C29A A36G A42C G44A C49U C60U stands ≤ 0.5; under C5G A15G, 0.819.
With U7C C27U A43U C61U, the yeast fitness is ≤ 0.5.
The figure for A37U G38A is 0.631.
Under A21C C24A C33A G48C stands 0.579; under C5G G12A A14G U35A, ≤ 0.5; under G9C G12C C31A A40U, ≤ 0.5.
Under C24U U32A G38A A57U G68U stands ≤ 0.5; under C4A G68C, 0.808; under C33G A45C G50C, ≤ 0.5.
Regarding A21G A40G C49G U59G G67C, the yeast fitness was ≤ 0.5.
Under C33U C62G A69C stands 0.595.
G6C A37C C62A A69C: the yeast fitness is ≤ 0.5.
As to C4A U19G A70C, the yeast fitness worked out at 0.854.
The figure for A14U G23U C61G is ≤ 0.5.
The figure for A14C C22A C46A is 0.605; for U26A C46G it is 0.973.
Under U16A A20U C24G C33G stands ≤ 0.5; under G12A C27U C30G G68U, ≤ 0.5.
In the case of C34G A37C C60G A65U, the yeast fitness was ≤ 0.5.
As for G50C C55A, the yeast fitness turned out to be 0.619.
The figure for C27G U59C C66G is ≤ 0.5; for C4G C29U A43G U53G G63A it is ≤ 0.5; for C22A U26A C29G C34G G50C U64C it is ≤ 0.5.
The figure for U8C C27A U47A G56C A69C is ≤ 0.5; for A14U C22G A57C G63C C66U it is 0.578; for C29G C33U C61U A69C it is ≤ 0.5.
Under C4A G9C C11G C30A C55A C62A stands ≤ 0.5; under A20C C29G G51A, 0.646; under G12A G23A U28G C49U G56C A65U, 0.526.
Take C33U A43U C49G G50C C61U: the yeast fitness was ≤ 0.5.
As to G10C G23C A45U U59G, the yeast fitness is 0.528.
Under C55G A57U stands 0.633; under U3A C27G A43G, ≤ 0.5; under C4U C24U C27A C60G G67C, ≤ 0.5.
The figure for A14G C27U U47A C62U is 0.566; for U7C G41A A42C G50C G67C it is ≤ 0.5; for U3C G25U U64G it is ≤ 0.5.
For C29G C46A, the yeast fitness amounted to 0.661.
The figure for A21G A40G C55A is 0.535; for C27U C46A A57C it is 0.726.
The figure for U8C U19C C55G A70C is ≤ 0.5; for C30U C46G C49U it is 0.641.
With C24A U59G C62U, the yeast fitness is ≤ 0.5.
Under C11A A20G C46U G50C C60A stands ≤ 0.5; under C30A C66U, 0.847.
Under A42U A43G G48C U53A A70C stands 0.525; under U19A C49U, 1.03; under G25C C27G U35C, ≤ 0.5.
Under U19G G39A A40G stands 0.56; under C4G C5G C29G, ≤ 0.5; under A14C C29G G48C G67A, ≤ 0.5.
For C11A C49U C61U, the yeast fitness is ≤ 0.5.
With A15U G25A C55G, the yeast fitness came out at 0.555.
Under A20C C27U C34G C61U C62G stands 0.616; under U7A G9C G12A G17C G48A, ≤ 0.5; under G12C G58A C62U A69C, 0.699.
The figure for C11U U26C C61G A65C is ≤ 0.5; for U3C U19A U28A C60G it is ≤ 0.5; for A42C C62A it is 0.719.
The figure for G12A A14U C30U is ≤ 0.5; for A15C G56A G67A it is 0.61; for U3A A65C A70U it is 0.66.
As for U19G A43U C66A, the yeast fitness was found to be 0.6.
Under U8G G10C stands ≤ 0.5; under C24A U26G C30G A43U C62U, 0.549.
Under C4A C61A G67A stands ≤ 0.5.
The figure for C22A G50C A65G is ≤ 0.5; for A14G A42U G44C U54A it is ≤ 0.5; for A20C U32A C34G A37U it is ≤ 0.5.
Turning to G58C A69U, the yeast fitness worked out at 0.846.
For the variant G39A C66U, the yeast fitness came out at 0.797.
The figure for A15U U59C is 0.788.
Under C31G U47G C49G stands 0.647; under U35C G51A, 0.731.
Under U19C C22G C34G A70U stands ≤ 0.5.
Turning to G38A A57U, the yeast fitness is 0.772.
Consider U2C C11G, for which the yeast fitness is 0.617.
The figure for G6C A36U G39A is ≤ 0.5; for A14G C49G G56C it is ≤ 0.5; for A57C A65C A70C it is 0.571.
The figure for C5G C27U C46U is 0.754; for U2G G39A C61G it is ≤ 0.5; for A15U G18C C34G A42G G52C it is 0.575.
Under G12A A36G U47G G63A A65U stands ≤ 0.5.
Take C4U C24U U54A: the yeast fitness was ≤ 0.5.
For U7A U16A A21G C29G C34A A65U C66U, the yeast fitness is ≤ 0.5.
The figure for U8A C55U G68A is 0.578; for A40C U47A A69G it is 0.54.
The figure for C4G C11G C55U C61A G68A is ≤ 0.5.
Regarding C22U C29A C55G A65U G67A, the yeast fitness is 0.578.
Under C5G C11U A45C stands ≤ 0.5.
C11G A37U C46U G63U: the yeast fitness is ≤ 0.5.
Regarding C5A U16G A69C, the yeast fitness turned out to be 0.69.
The figure for C49U U53C A69C is 0.597; for U19A G48A A65U it is 0.71; for G9A C46A C55U it is 0.543.
As for C29A C31U, the yeast fitness came to 0.713.
Take C4G G10A C30G A43G A57U: the yeast fitness is ≤ 0.5.
For C24U C46A C62A A69C, the yeast fitness is 0.573.
Turning to U7A A15G G23A G51A C55A C66U, the yeast fitness was ≤ 0.5.
With C61U A69U A70U, the yeast fitness worked out at 0.678.
Under A20C C49U U59C stands 0.588.
Under U7A G12A U64A stands ≤ 0.5.
Under G18C C34U stands ≤ 0.5.
With C4A C31G A40U A65U G68C, the yeast fitness turned out to be 0.595.
The figure for U26C C30G C34U C49U is 0.51; for C5A G17A C46A C55A it is ≤ 0.5.
Under C11G C30U C31G C33G A37U U64A stands ≤ 0.5.
Under A14G A15U stands 0.704; under A42C U59A A69U, 0.528.
On to G56C A69U A70U, for which the yeast fitness was ≤ 0.5.
The figure for G17A U28C A42C U47A C66U is ≤ 0.5; for A57C it is 0.62; for C22G C24G A45C G63C it is 0.563.
The figure for G6C G17C C34U C46A U64A is 0.597.
The figure for A14U U16A C27G A40U A57U C66A is ≤ 0.5.
For C11G A37C A45U G68C, the yeast fitness is ≤ 0.5.
Consider C30A A36U G39A A45G G63U, for which the yeast fitness was ≤ 0.5.
On to A37C A40G U47C, for which the yeast fitness is ≤ 0.5.
As for C11G C60G G67C, the yeast fitness is 0.667.
The figure for C29G U35A G48C is ≤ 0.5.
For the variant C27U G38A U59G U64C A65U, the yeast fitness is ≤ 0.5.
The figure for G9A A36U G39A G67A is ≤ 0.5; for U2G C22A G25A it is 0.639; for U19A G39A G44A it is 0.873.
Under C29U A43G stands 0.883; under C11U A20U U26C, ≤ 0.5; under C4A A40C, 0.812.
The figure for C22U A65G G68C is 0.534; for C11U C49A A57C it is ≤ 0.5; for A20G G25A C62U A65C it is 0.813.
Turning to U3A C4U G25C A69C, the yeast fitness was ≤ 0.5.
Under G18A A21C U32G stands 0.614.
As for U28C A37U A40U C49G A57U G68C A70G, the yeast fitness stood at 0.624.
For A14U C34G C66U, the yeast fitness is ≤ 0.5.
